Converted amounts (≈) assume the structure as drawn. The source made the active and inactive calls. The rule behind the calls is not given here.
Legend:
[1] = tested on: Hepatitis B virus; assay: Antiviral activity against Hepatitis B virus infected in human HepG2(2.2.15) cells assessed as decrease in intracellular viral DNA level at 2.16 uM after 72 hrs by RT-PCR analysis; assay type: functional, organism-based
Outline: (§1)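 HepG2.2.15 cells (HBV genome-transfected, MEM + 10% FBS) treated 72 h with drug alone or in two-drug combination. Entecavir 0.6 μg/ml (2.16 μM), adefovir 3 μg/ml (5.9 μM), lamivudine 3 μg/ml (13 μM), oxymatrine 30 μg/ml (113 μM). Intracellular HBV DNA by SYBR Green real-time PCR, relative to untreated. Experiment repeated twice; means and SD, Student's t test.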

[2] = tested on: Hepatitis B virus; assay: Antiviral activity against Hepatitis B virus infected in human HepG2(2.2.15) cells assessed as decrease in intracellular viral DNA level at 13 uM after 72 hrs by RT-PCR analysis; assay type: functional, organism-based; outline: as §1
[3] = Decrease in HscA70-mRNA expression in Hepatitis B virus infected in human HepG2(2.2.15) cells at 13 uM after 24-36 hrs by RT-PCR analysis; assay type: functional, cell-based
[4] = tested on: Hepatitis B virus; assay: Antiviral activity against Hepatitis B virus infected in human HepG2(2.2.15) cells assessed as decrease in intracellular viral DNA level at 1.51 mM after 36 hrs by RT-PCR analysis; assay type: functional; details: HepG2 2.2.15, 36 h
Outline: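 HepG2.2.15 cells (HBV full-genome transfected HepG2) in MEM with 10% FBS, exposed to 0.4 mg/ml (1.51 mM) for 36 h. Intracellular DNA (genomic plus HBV) isolated and HBV DNA quantified by SYBR Green real-time PCR. Values were normalised to the untreated-cell mean, set as 1.0. Run 3 times; means and SD.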

[5] = Decrease in Hsc70- mRNA expression in Hepatitis B virus infected in human HepG2(2.2.15) cells at 1.51 mM by RT-PCR analysis; assay type: functional, cell-based; details: TDE = time-dependent effect
[6] = Decrease in Hsc70-protein expression in Hepatitis B virus infected in human HepG2(2.2.15) cells at 1.51 mM after 24 hrs by Western blot analysis; assay type: functional, cell-based
Outline: (§2)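 HepG2.2.15 cells treated 24 h at 0.4 mg/ml (1.51 mM). Western blot: RIPA lysates with PMSF and protease inhibitors, SDS-PAGE, PVDF, 5% milk/TBST block 1 h at 37°C, mouse anti-Hsc70 monoclonal, HRP secondary, ECL. Flow cytometry: rabbit anti-Hsc70 with Cy5-labelled anti-rabbit secondary. Five experiments per assay.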

[7] = Decrease in Luc mRNA expression in human sHepG2(2.2.15) cells expressing pLuc-3'UTR […] by RT-PCR analysis; assay type: functional, cell-based; set-up: scale not given: the % may be the effect or the level left; details: HepG2 2.2.15
[8] = Cytotoxicity against human HepG2(2.2.15) cells assessed as cell survival at 113 uM continuous exposure measured after 2 months; details: hepg2 2.2.15, 1461 h
[9] = tested on: Hepatitis B virus; assay: Antiviral activity against lamivudine-resistant Hepatitis B virus infected in human Huh-7 cells assessed as suppression of viral replication at 1.51 mM after 24 hrs by RT-PCR analysis; assay type: functional; details: Huh-7, 24 h
Outline: (§3)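 Huh-7 cells (10^5/well) were plated and incubated overnight. They were then transfected for 24 h with pcDNA3.1 carrying one HBV strain: Lamr (rtL180M+rtM204V), Advr (rtA181V+rtN236T) or Etvr (rtL180M+rtM204V+rtS202G). Medium was replaced with fresh medium containing 0.4 mg/ml (1.51 mM) for 24 h. Intracellular HBV DNA replicative intermediates were quantified by real-time PCR against untreated controls. Performed twice.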

[10] = tested on: Hepatitis B virus; assay: Antiviral activity against adefovir-resistant Hepatitis B virus infected in human Huh-7 cells assessed as suppression of viral replication at 1.51 mM after 24 hrs by RT-PCR analysis; assay type: functional; details: Huh-7, 24 h; outline: as §3
[11] = tested on: HepG2; assay: Decrease in Hsc70- mRNA expression in human liver HepG2 cells at 0.23 to 0.94 mM after 24 hrs by RT-PCR analysis; assay type: functional, cell-based
Outline: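 Hsc70 mRNA by one-step SYBR Green qRT-PCR after 24 h treatment at 0.0625 or 0.25 mg/ml (0.23 and 0.94 mM), relative to untreated cells. More than 5 experiments; means and SD.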

[12] = tested on: Hepatitis B virus; assay: Antiviral activity against Hepatitis B virus infected in human HepG2(2.2.15) cells assessed as reduction in viral DNA level at 113 uM continuous exposure measured after 7 months by RT-PCR analysis
[13] = tested on: Hepatitis B virus; assay: Antiviral activity against Hepatitis B virus infected in human HepG2(2.2.15) cells assessed as reduction in viral DNA level at 23.6 uM to 1.51 mM after 72 hrs by RT-PCR analysis; assay type: functional
Outline: (§4)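 Dose-response in HepG2.2.15 cells: 5.9, 23.6, 94.5 and 378 μM and 1.51 mM for 72 h. Hsc70 mRNA by qRT-PCR and intracellular HBV DNA by real-time PCR, each expressed relative to untreated cells (=1). HBV DNA also checked by dot blot. EC50 from this curve.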

[14] = tested on: Hepatitis B virus; assay: Antiviral activity against Hepatitis B virus infected in human HepG2(2.2.15) cells assessed as reduction in genomic viral DNA at 23.6 uM to 1.51 mM after 24 hrs by RT-PCR analysis; assay type: functional; set-up: scale not given: the % may be the effect or the level left
[15] = tested on: Hepatitis B virus; assay: Antiviral activity against Hepatitis B virus infected in human HepG2(2.2.15) cells assessed as reduction in viral DNA level by RT-PCR analysis; assay type: functional, organism-based
[16] = Cytotoxicity against human HepG2(2.2.15) cells assessed as cell killing by MTT assay; assay type: cell-based
Outline: (§5)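 CC50 from MTT assay in HepG2.2.15 cells. Therapeutic ratio taken as CC50 over the anti-HBV EC50 from the 72 h dose-response measuring intracellular HBV DNA by real-time PCR.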

[17] = tested on: Hepatitis B virus; assay: Antiviral activity against Hepatitis B virus infected in human HepG2(2.2.15) cells assessed as reduction in viral DNA replicative intermediates at 23.6 uM to 1.51 mM after 24 hrs by RT-PCR analysis; assay type: functional
[18] = Cytotoxicity against human HepG2(2.2.15) cells assessed as cell survival at 113 uM continuous exposure measured after 7 months; details: hepg2 2.2.15, 5113.5 h
[19] = tested on: Hepatitis B virus; assay: Antiviral activity against drug-resistant chronic Hepatitis B virus infected patients assessed as reduction in viral DNA at 0.4 g/day, po for 12 months; assay type: functional
[20] = Decrease in Hsc70-protein expression in Hepatitis B virus infected in human HepG2(2.2.15) cells at 1.51 mM after 24 hrs by flow-cytometric assay; assay type: functional, cell-based; outline: as §2
[21] = tested on: Hepatitis B virus; assay: Antiviral activity against entecavir-resistant Hepatitis B virus infected in human Huh-7 cells assessed as suppression of viral replication at 1.51 mM after 24 hrs by RT-PCR analysis; assay type: functional; details: Huh-7, 24 h; outline: as §3
[22] = Cytotoxicity against human HepG2(2.2.15) cells assessed as cell growth at 1.51 mM after 36 hrs; assay type: cell-based; details: hepg2 2.2.15, 36 h, 1510 µM
Outline: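 HepG2.2.15 cell growth followed during 36 h exposure to 0.4 mg/ml (1.51 mM), compared with untreated cells; experiment repeated twice.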

[23] = tested on: Hepatitis B virus; assay: Antiviral activity against Hepatitis B virus infected in human HepG2(2.2.15) cells assessed as reduction in viral DNA level at 113 uM continuous exposure measured after 2 months by RT-PCR analysis
[24] = tested on: Hepatitis B virus; assay: Antiviral activity against Hepatitis B virus infected in human HepG2(2.2.15) cells assessed as decrease in intracellular viral DNA level at 113 uM after 72 hrs by RT-PCR analysis in presence of entecavir; assay type: functional, organism-based; outline: as §1
[25] = Decrease in Hsc70- mRNA expression in Hepatitis B virus infected in human HepG2(2.2.15) cells at 1.51 mM after 72 hrs by RT-PCR analysis; assay type: functional, cell-based; outline: as §4
[26] = tested on: HepG2 2.2.15; assay: Reduction in Hsc70 mRNA half-life in Hepatitis B virus infected in human HepG2(2.2.15) cells at 1.51 mM after 24 hrs by RT-PCR analysis; assay type: functional; details: HepG2 2.2.15, 24 h
Outline: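 HepG2.2.15 cells treated or not with 0.4 mg/ml (1.51 mM) for 24 h, then actinomycin D 5 μg/ml added to block transcription. RNA harvested at intervals; Hsc70 mRNA by real-time RT-PCR, normalized to GAPDH. Percent remaining plotted against time to estimate T1/2. Repeated twice.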

[27] = Decrease in HscA90-mRNA expression in Hepatitis B virus infected in human HepG2(2.2.15) cells at 1.51 mM after 24 hrs by RT-PCR analysis; assay type: functional, cell-based
Outline: (§6)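 HepG2.2.15 cells at 0.4 mg/ml (1.51 mM). HspA4 and Hsp90 mRNA measured as host reference genes by one-step SYBR Green qRT-PCR, alongside Hsc70 mRNA and HBV DNA.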

[28] = tested on: Hepatitis B virus; assay: Antiviral activity against Hepatitis B virus infected in human HepG2(2.2.15) cells assessed as reduction in viral DNA level at 1.51 mM for 12, 24 or 36 hrs by RT-PCR analysis; assay type: functional, organism-based
Outline: (§7)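 HepG2.2.15 cells exposed to 0.4 mg/ml (1.51 mM) for 12, 24 or 36 h. Total RNA taken for HBV mRNA by one-step SYBR Green qRT-PCR; intracellular DNA isolated for HBV DNA by real-time PCR. Each value scaled to the mean of untreated cells set as 1.0. Three experiments; means and SD.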

[29] = Therapeutic index, ratio of CC50 for human sHepG2(2.2.15) cells to IC50 for Hepatitis B virus; assay type: cell-based; details: HepG2 2.2.15 cells; outline: as §5
[30] = Half life in human blood; assay type: ADME, tissue-based
[31] = Decrease in wild type Luc mRNA expression in human HepG2(2.2.15) cells after 24 hrs by RT-PCR analysis; assay type: functional, cell-based
Outline: (§8)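 HepG2.2.15 cells transfected 24 h with luciferase reporter pLuc (pcDNA3.0 backbone), pLuc-3′UTR or pLuc-5′UTR (Hsc70 UTR chimeras). Cells split into two dishes, incubated overnight, then given drug or dilution buffer. Total RNA taken 12 h later; Luc mRNA by real-time RT-PCR. Three experiments; means and SD.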

[32] = tested on: Hepatitis B virus; assay: Antiviral activity against Hepatitis B virus infected in human HepG2(2.2.15) cells assessed as decrease in supernatant viral DNA level at 1.51 mM after 36 hrs by RT-PCR analysis; assay type: functional; set-up: scale not given: the % may be the effect or the level left
[33] = Decrease in Luc mRNA expression in human sHepG2(2.2.15) cells expressing pLuc-5'UTR after 24 hrs by RT-PCR analysis; assay type: functional, cell-based; details: HepG2 2.2.15; outline: as §8
[34] = tested on: Hepatitis B virus; assay: Antiviral activity against Hepatitis B virus infected in human HepG2(2.2.15) cells assessed as decrease in intracellular viral DNA level at 113 uM after 72 hrs by RT-PCR analysis in presence of adefovir; assay type: functional, organism-based; outline: as §1
[35] = Decrease in HscA4-mRNA expression in Hepatitis B virus infected in human HepG2(2.2.15) cells at 1.51 mM after 24 hrs by RT-PCR analysis; assay type: functional, cell-based; outline: as §6
[36] = tested on: Hepatitis B virus; assay: Antiviral activity against Hepatitis B virus infected in human HepG2(2.2.15) cells assessed as reduction in viral mRNA level at 1.51 mM for 12, 24 or 36 hrs by RT-PCR analysis; assay type: functional, organism-based; outline: as §7
[37] = tested on: Hepatitis B virus; assay: Antiviral activity against Hepatitis B virus infected in human HepG2(2.2.15) cells assessed as decrease in intracellular viral DNA level at 113 uM after 72 hrs by RT-PCR analysis; assay type: functional, organism-based; outline: as §1
[38] = Decrease in HscA70-mRNA expression in Hepatitis B virus infected in human HepG2(2.2.15) cells at 5.9 uM after 24-36 hrs by RT-PCR analysis; assay type: functional, cell-based
[39] = tested on: Hepatitis B virus; assay: Antiviral activity against Hepatitis B virus infected in human HepG2(2.2.15) cells assessed as decrease in intracellular viral DNA level at 5.9 uM after 72 hrs by RT-PCR analysis; assay type: functional, organism-based
Outline: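 HepG2.2.15 cells were treated at 5.9, 23.6, 94.5 and 378 μM and 1.51 mM for 72 h. Intracellular HBV DNA was measured by real-time PCR, with Hsc70 mRNA by RT-PCR in parallel. Amounts were expressed relative to untreated cells, set as 1. Dot blot was used as confirmation. Means and SD.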

C=C1[C@H](CO)[C@@H](O)C[C@@H]1n1cnc2c(=O)[nH]c(N)nc21
Activity [1]: Active

Nc1ccn([C@@H]2CS[C@H](CO)O2)c(=O)n1
Activity [2]: Active
Activity [3]: inactive

O=C1CCC[C@@H]2[C@H]3CCC[N+]4([O-])CCC[C@@H](CN12)[C@@H]34 (some centres undefined) [OXYMATRINE]
inhibition at 1510 µM [4]: 62%
Activity [5]: tde
Activity [6]: Active
Activity [7]: 50%
Activity [8]: Non-toxic
inhibition at 1510 µM [9]: 62%
inhibition at 1510 µM [10]: 62%
Activity [11]: Active
Activity [12]: Active
inhibition (INH) [13]: 43%
Activity [14]: 54%
EC50 [15]: 31 µg/mL (≈ 117 µM)
MTT [16]: 3.12 mg/mL
inhibition (INH) [17]: 75%
Activity [18]: Non-toxic
log10cfu [19]: 1.5
Activity [20]: Active
inhibition at 1510 µM [21]: 62%
Activity [22]: Non-toxic
Activity [23]: Active
Activity [24]: Active
Activity [25]: inactive
inhibition at 1510 µM [26]: 50%
Activity [27]: inactive
Activity [28]: Active
selectivity ratio [29]: > 100
half-life [30]: 2.4 h
Activity [31]: inactive
Activity [32]: 60%
Activity [33]: inactive
Activity [34]: Active
Activity [35]: inactive
Activity [36]: inactive
Activity [37]: Active

Nc1ncnc2c1ncn2CCOCP(=O)(O)O
Activity [38]: inactive
Activity [39]: Active
